From PMC3677025 (Pharmacological research : the official journal of the …, 2012)
One block for each molecule: values may come before it.

Legend:
[1] = target: T1, EphA4 (Mus musculus, UniProt Q03137); assay: EphA4 AP binding to immobilized KYL peptide; details: for inhibition at 10 µM: read-out: (% Inhib.) EphA4 KYL; for (% Inhib.) EphA4 KYL: screen, compounds at 10 μM
Outline: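 Biotinylated KYL peptide (biotin on the lysine of a C-terminal GSGSK linker) was captured on streptavidin-coated wells, with coating in borate buffer pH 8.7. Test compound (10 μM in 1% DMSO for screening; varied concentrations for confirmation) was added with ~0.35 nM mouse EphA4 ectodomain–AP from NIH3T3 supernatant in TBST. Bound AP was read at 405 nm with 1 mg/ml p-nitrophenylphosphate in SEAP buffer pH 9.8, minus AP-only background. Percent inhibition was taken relative to no-compound wells.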

[2] = target: T1, EphA4; assay: ELISA, ephrin-A5 AP binding to immobilized EphA4 Fc
Outline: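 Mouse EphA4 Fc was captured at 1 μg/ml on protein A wells. Ephrin-A5 AP (~0.01 nM for IC50) from HEK293 supernatant was added with test compound for 2 h in TBST and read with p-nitrophenylphosphate, minus Fc-only background. For reversibility, compound was incubated 2 h, washed 30 min, then ephrin-A5 AP added for 1 h. For mode of inhibition, ephrin-A5 AP was titrated per compound concentration and fitted one-site; Ki came from KD/Bmax versus inhibitor regression.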

[3] = target: EphA2 (Mus musculus, UniProt Q03145); assay: ELISA, ephrin-A5 AP binding to immobilized EphA2 Fc; details: read-out: IC50 ± SE EphA2 ephrin-A5
Chain of EphA2 (Mus musculus, UniProt Q03145) (Q03145 26-538): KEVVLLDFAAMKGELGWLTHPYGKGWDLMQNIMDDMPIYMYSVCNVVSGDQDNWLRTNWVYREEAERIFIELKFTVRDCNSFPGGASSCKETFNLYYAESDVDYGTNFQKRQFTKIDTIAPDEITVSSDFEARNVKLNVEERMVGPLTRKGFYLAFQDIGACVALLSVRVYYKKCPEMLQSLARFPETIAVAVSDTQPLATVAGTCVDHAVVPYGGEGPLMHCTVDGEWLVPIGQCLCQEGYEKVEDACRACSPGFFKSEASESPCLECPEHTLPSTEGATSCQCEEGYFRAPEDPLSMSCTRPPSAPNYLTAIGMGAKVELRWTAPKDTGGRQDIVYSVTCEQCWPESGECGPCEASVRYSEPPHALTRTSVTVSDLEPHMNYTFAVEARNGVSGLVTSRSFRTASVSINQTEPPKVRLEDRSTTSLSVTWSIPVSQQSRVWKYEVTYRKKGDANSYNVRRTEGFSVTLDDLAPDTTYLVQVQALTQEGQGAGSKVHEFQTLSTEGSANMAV

[4] = target: T2, EphB4 (Mus musculus, UniProt P54761); assay: ELISA, ephrin-B2 AP binding to immobilized EphB4 Fc; details: for IC50: read-out: IC50 ± SE EphB4 ephrin-B2
T2 sequence (P54761 16-539): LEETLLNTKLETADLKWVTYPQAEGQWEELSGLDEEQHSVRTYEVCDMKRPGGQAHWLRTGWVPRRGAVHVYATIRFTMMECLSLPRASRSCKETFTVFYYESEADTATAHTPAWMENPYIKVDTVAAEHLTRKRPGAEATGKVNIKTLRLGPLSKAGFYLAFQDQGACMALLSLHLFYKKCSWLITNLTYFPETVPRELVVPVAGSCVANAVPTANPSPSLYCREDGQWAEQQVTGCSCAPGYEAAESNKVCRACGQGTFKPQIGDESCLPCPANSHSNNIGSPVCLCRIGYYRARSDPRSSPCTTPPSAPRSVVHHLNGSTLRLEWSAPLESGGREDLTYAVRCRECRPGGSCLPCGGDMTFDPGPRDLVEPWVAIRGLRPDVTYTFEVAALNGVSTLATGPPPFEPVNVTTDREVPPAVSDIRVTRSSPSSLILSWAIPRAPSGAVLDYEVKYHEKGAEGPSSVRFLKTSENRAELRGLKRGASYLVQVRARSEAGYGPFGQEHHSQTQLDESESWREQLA

[5] = test system: EphB6; assay: ELISA, ephrin-B2 AP binding to immobilized EphB6 Fc; details: at 100 μM
Outline: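 Eph receptor Fc fusions were immobilized at 1 μg/ml in TBST on protein A-coated wells. Diluted ephrin AP fusion supernatant from transiently transfected HEK293 cells was added for 2 h with or without test compound; for IC50 it was at approximately 0.01 nM. Bound AP was read with p-nitrophenylphosphate, minus Fc-only background. IC50 came from a variable-slope log(inhibitor)–response fit, bottom constrained to 0.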

[6] = test system: Eph receptors; assay: ELISA, ephrin binding to panel of EphA and EphB receptors; details: at 100 μM
[7] = target: EphA2 (Homo sapiens, UniProt P29317); assay: Ephrin-A1 Fc-induced EphA2 phosphorylation in HUVECs; type: cell-based; details: at 50 μM
Chain of EphA2 (Homo sapiens, UniProt P29317) (P29317 24-976): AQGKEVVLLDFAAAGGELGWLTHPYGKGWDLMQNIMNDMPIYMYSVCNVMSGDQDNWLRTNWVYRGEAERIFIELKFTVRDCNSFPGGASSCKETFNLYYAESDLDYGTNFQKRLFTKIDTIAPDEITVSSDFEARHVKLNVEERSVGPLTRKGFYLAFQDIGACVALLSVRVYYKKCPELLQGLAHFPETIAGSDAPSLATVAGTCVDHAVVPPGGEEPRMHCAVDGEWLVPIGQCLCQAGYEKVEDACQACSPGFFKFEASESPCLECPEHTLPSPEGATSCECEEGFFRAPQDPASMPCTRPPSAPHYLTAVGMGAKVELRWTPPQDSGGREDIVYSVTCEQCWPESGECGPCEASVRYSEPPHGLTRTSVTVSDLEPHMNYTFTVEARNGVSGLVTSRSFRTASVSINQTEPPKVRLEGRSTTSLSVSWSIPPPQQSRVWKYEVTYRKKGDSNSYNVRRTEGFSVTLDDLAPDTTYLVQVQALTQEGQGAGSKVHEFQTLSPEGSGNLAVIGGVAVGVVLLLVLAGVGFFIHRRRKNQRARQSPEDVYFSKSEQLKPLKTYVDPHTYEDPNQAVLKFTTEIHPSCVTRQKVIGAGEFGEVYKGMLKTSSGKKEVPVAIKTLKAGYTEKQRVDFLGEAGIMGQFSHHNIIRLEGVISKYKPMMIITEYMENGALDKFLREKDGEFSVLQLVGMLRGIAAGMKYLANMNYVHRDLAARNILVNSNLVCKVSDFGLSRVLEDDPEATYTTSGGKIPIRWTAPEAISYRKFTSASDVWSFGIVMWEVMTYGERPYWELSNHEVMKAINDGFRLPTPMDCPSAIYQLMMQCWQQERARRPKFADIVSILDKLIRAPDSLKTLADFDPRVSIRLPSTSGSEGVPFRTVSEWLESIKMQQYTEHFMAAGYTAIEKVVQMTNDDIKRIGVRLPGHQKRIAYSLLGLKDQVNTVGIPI
Outline: (§1)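 HUVECs were serum-starved 1–2 h and preincubated 15 min with 50 μM test compound (DMSO ≤0.4% final). They were then stimulated 20 min with 0.25 μg/mL ephrin-A1 Fc plus 1.5 μg/mL ephrin-B2 Fc (preclustered with 3-fold anti-Fc), or Fc, with compound present. Lysates were made in modified RIPA with NaF and pervanadate. EphA2 (1 μg antibody) and EphB4 (20 μg antibody) immunoprecipitates were immunoblotted for phosphotyrosine; lysates were probed for receptors and β-actin.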

[8] = target: T3, EphB4 (Homo sapiens, UniProt P54760); assay: Ephrin-B2 Fc-induced EphB4 phosphorylation in HUVECs; type: cell-based; details: at 50 μM
T3 sequence (P54760 16-987): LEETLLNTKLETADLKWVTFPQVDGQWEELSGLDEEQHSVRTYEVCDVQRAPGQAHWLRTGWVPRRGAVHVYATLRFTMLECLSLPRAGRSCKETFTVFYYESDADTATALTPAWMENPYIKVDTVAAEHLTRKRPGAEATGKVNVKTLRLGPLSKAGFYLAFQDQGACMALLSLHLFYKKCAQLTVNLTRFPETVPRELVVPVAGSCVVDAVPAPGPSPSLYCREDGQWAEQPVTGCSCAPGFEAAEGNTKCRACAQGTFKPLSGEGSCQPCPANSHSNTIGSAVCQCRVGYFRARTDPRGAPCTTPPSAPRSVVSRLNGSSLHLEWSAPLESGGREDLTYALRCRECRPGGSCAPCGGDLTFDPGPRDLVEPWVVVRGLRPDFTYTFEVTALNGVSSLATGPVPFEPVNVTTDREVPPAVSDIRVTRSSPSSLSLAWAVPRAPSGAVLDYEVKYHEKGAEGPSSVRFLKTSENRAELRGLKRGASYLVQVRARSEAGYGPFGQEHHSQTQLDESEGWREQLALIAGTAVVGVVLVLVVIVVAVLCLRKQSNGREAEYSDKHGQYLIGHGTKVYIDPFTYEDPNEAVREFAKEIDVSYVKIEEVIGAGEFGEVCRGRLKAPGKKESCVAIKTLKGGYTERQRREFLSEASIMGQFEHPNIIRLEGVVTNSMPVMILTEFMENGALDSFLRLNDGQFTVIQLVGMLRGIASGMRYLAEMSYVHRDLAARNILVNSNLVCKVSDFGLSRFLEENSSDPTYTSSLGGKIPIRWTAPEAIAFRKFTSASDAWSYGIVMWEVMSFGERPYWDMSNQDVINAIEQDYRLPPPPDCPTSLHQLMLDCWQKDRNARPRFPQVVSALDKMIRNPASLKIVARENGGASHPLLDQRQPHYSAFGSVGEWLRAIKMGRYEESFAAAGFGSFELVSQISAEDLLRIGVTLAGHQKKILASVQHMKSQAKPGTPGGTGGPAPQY
Outline: as §1

[9] = test system: HUVECs; assay: Capillary-like tube formation assay, HUVECs on Matrigel; type: cell-based, human; details: at 10 μM, 18 hours
Outline: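 HUVECs (2.3 × 10⁴) were seeded on Matrigel-precoated wells in complete HUVEC medium containing test compound or DMSO control and grown for 18 h. Polygons were counted from phase-contrast images, 2–4 pictures from each of 3–6 wells. Counts were compared with DMSO-only wells by one-way ANOVA with Dunnett's post-hoc test.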

[10] = read-out: IC50 ± SE EphA4 ephrin-A5

T1 sequence (Q03137 20-547 limits assumed): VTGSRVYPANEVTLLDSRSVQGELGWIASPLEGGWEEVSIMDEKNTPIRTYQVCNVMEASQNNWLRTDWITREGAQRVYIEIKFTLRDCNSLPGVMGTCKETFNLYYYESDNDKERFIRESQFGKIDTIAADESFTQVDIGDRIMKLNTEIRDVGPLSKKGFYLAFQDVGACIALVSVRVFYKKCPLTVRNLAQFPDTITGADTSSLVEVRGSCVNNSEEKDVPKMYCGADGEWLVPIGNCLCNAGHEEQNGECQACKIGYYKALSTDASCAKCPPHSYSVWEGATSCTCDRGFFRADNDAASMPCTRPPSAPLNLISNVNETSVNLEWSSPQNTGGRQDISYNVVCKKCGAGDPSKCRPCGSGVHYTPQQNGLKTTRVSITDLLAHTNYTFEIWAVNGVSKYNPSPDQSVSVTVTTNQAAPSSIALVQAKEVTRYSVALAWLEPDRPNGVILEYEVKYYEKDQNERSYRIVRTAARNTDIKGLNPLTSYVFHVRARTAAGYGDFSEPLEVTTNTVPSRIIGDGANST

Molecule: O=C(O[C@@H]1Cc2c(O)cc(O)cc2O[C@@H]1c1ccc(O)c(O)c1)c1cc(O)c(O)c(O)c1 [epicatechin-3-monogallate, epicatechin-3-gallate]
IC50 ([1]; read-out: IC50 ± SE EphA4 KYL): 50 ± 6 µM
(% Inhib.) EphA4 KYL [1]: < 40%
IC50 [2, 10]: > 200 µM
IC50 [3]: > 200 µM
IC50 [4]: > 200 µM

Molecule: Oc1cc(O)c2c(c1)O[C@H](c1cc(O)c(O)c(O)c1)[C@H](O)C2 [epigallotechin, epigallocatechin]
IC50 [1]: 44 ± 13 µM
inhibition at 10 µM [1]: < 40%
IC50 [2]: > 200 µM

Molecule: O=C(O)c1cc(O)c(=O)c2c(O)c(O)cc([C@H]3Oc4cc(O)cc(O)c4C[C@H]3O)c2c1 [epitheaflavic acid]
(% Inhib.) EphA4 KYL [1]: less than 40%

Molecule: epigallocatechin-3-gallate [EGCG]
IC50 ([1]; read-out: IC50 ± SE EphA4 KYL): 15 ± 1.8 µM
(% Inhib.) EphA4 KYL [1]: < 40%
inhibition of ephrin-A5 binding to EphA4 ([2]; at 200 μM): ~ 25%
IC50 [2, 10]: > 200 µM
IC50 [3]: > 200 µM
inhibition of ephrin binding to EphB4 ([4]; at 100 μM): not detectably inhibited
IC50 [4]: > 200 µM
inhibition of ephrin binding to EphB6 [5]: not detectably inhibited
inhibition of ephrin binding to many Eph receptors [6]: 10–30%
EphA2 phosphorylation in HUVECs [7]: does not strongly inhibit
EphB4 phosphorylation in HUVECs [8]: does not strongly inhibit
capillary-like tube formation [9]: significantly inhibits

Results, then the molecule that gave them:

inhibition at 10 µM [1]: 80%
Molecule: O=C(O[C@@H]1Cc2c(O)cc(O)cc2O[C@@H]1c1cc(O)c(O)c(O)c1-c1c([C@H]2Oc3cc(O)cc(O)c3C[C@H]2O)cc(O)c(O)c1O)c1cc(O)c(O)c(O)c1 [2′,2′-bisepigallocatechin monogallate]

(% Inhib.) EphA4 KYL [1]: 76%
Molecule: O=C(O[C@@H]1Cc2c(O)cc(O)cc2O[C@@H]1c1cc(O)c(O)c(O)c1-c1c([C@H]2Oc3cc(O)cc(O)c3C[C@H]2OC(=O)c2cc(O)c(O)c(O)c2)cc(O)c(O)c1O)c1cc(O)c(O)c(O)c1 [2′,2‴-bisepigallocatechin digallate]

IC50 [1]: 190 ± 1.5 µM
inhibition at 10 µM [1]: < 40%
IC50 [2]: > 200 µM
Molecule: Oc1cc(O)c2c(c1)O[C@H](c1ccc(O)c(O)c1)[C@H](O)C2 [epicatechin]

(% Inhib.) EphA4 KYL [1]: less than 40%
Molecule: O=C(O)c1cc(O)c(=O)c2c(O)c(O)cc([C@H]3Oc4cc(O)cc(O)c4C[C@@H]3O)c2c1 [theaflavic acid]

inhibition at 10 µM [1]: < 40%
Molecule: O=c1c(O)cc([C@H]2Oc3cc(O)cc(O)c3C[C@H]2O)cc2c([C@H]3Oc4cc(O)cc(O)c4C[C@H]3O)cc(O)c(O)c12 [theaflavin]

(% Inhib.) EphA4 KYL [1]: 65%
Molecule: theaflavin-3,3′-digallate [theaflavin-3,3′-digallate]
